Experimental data taken from ChEMBL document CHEMBL3774312, “5-Substituted 3-isopropyl-7-[4-(2-pyridyl)benzyl]amino-1(2)H-pyrazolo[4,3-d]pyrimidines with anti-proliferative activity as potent and selective inhibitors of cyclin-dependent kinases” (Eur J Med Chem, 2016).
pIC50: −log10 of the molar value. The source made the active and inactive calls. The rule behind the calls is not given here.

Legend:
[1] = target: Cyclin-dependent kinase 2/cyclin E1 (Homo sapiens, UniProt P24941); assay: Inhibition of CDK2/Cyclin E (unknown origin) expressed in sf9 cells using histone H1 as substrate in presence of [gamma33P]-ATP; format: cell-based
K562 = assay: Cytotoxicity against human K562 cells assessed as reduction in cell viability after 72 hrs by calcein AM staining based fluorescence assay; format: functional; conditions: K562, 72 h
In short: (§1)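 Cells were grown in DMEM with 10% FBS, penicillin and streptomycin at 37 °C in 5% CO2. Three doses were tested in triplicate for 72 h.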

MCF7 [2] = assay: Cytotoxicity against human MCF7 cells assessed as reduction in cell viability after 72 hrs by calcein AM staining based fluorescence assay; format: functional; conditions: for pIC50: MCF7, 72 h; in short: as §1
[3] = Cytotoxicity against human G361 cells assessed as reduction in cell viability after 72 hrs by calcein AM staining based fluorescence assay; format: functional; conditions: G-361, 72 h; in short: as §1
[4] = (§2) Cytotoxicity against human HCT116 cells assessed as reduction in cell viability after 72 hrs by calcein AM staining based fluorescence assay; format: functional; conditions: HCT-116, 72 h
In short: (§3)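 Cells were grown in DMEM with 10% FBS, penicillin and streptomycin at 37 °C in 5% CO2. Three doses were tested in triplicate for 72 h. Live cells were read by Calcein AM fluorescence at 485/538 nm.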

G-361 [5] = assay: Induction of apoptosis in human G361 cells assessed as caspase3 activation using Ac-DEVD-AMC as substrate at IC50 preincubated for 24 hrs followed by substrate addition measured after 3 hrs by fluorescence assay; format: functional, cell-based
G-361 [6] = assay: Induction of apoptosis in human G361 cells assessed as caspase3 activation using Ac-DEVD-AMC as substrate at 5 times IC50 preincubated for 24 hrs followed by substrate addition measured after 3 hrs by fluorescence assay; format: functional, cell-based
G-361 [7] = assay: Induction of apoptosis in human G361 cells assessed as caspase7 activation using Ac-DEVD-AMC as substrate at IC50 preincubated for 24 hrs followed by substrate addition measured after 3 hrs by fluorescence assay; format: functional, cell-based
G-361 [8] = assay: Induction of apoptosis in human G361 cells assessed as caspase7 activation using Ac-DEVD-AMC as substrate at 5 times IC50 preincubated for 24 hrs followed by substrate addition measured after 3 hrs by fluorescence assay; format: functional, cell-based
[9] = target: Cyclin-dependent kinase 2 (Homo sapiens) (UniProt P24941); assay: Inhibition of CDK2 in human G361 cells assessed as reduction in phosphorylation of RNA polymerase 2 at C-terminus at 1.5 to 15 uM incubated for 24 hrs by immunoblotting analysis; format: cell-based; conditions: G-361
In short: (§4)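 Treated G361 cells were lysed in Laemmli buffer, run on SDS-PAGE and blotted to nitrocellulose. Blots were probed overnight with antibodies to RNA polymerase II phosphorylated at S5 and S2, and to total RNA polymerase II (ARNA-3). Peroxidase secondaries were then applied and signal was detected by ECL with a CCD camera.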

[10] = target: Cyclin-dependent kinase 2 (Homo sapiens) (UniProt P24941); assay: Inhibition of CDK2 in human G361 cells assessed as reduction in phosphorylation of RNA polymerase 2 at C-terminus at 15 uM incubated for 0.5 to 24 hrs by immunoblotting analysis; format: cell-based; conditions: G-361; in short: as §4
[11] = target: Cyclin-dependent kinase 5 (Homo sapiens, UniProt Q00535); assay: Inhibition of CDK5 (unknown origin) using histone H1 as substrate in presence of [gamma33P]-ATP
[12] = target: Cyclin-dependent kinase 2 (Homo sapiens) (UniProt P24941); assay: Inhibition of CDK2 in human G361 cells assessed as reduction in phosphorylation of RNA polymerase 2 at C-terminus at 0.075 to 0.75 uM incubated for 24 hrs by immunoblotting analysis; format: cell-based; conditions: G-361; in short: as §4
[13] = target: Cyclin-dependent kinase 2 (Homo sapiens) (UniProt P24941); assay: Inhibition of CDK2 in human G361 cells assessed as reduction in phosphorylation of RNA polymerase 2 at C-terminus at 0.75 uM incubated for 0.5 to 24 hrs by immunoblotting analysis; format: cell-based; conditions: G-361; in short: as §4
HCT-116 = assay: as §2; format: functional; in short: as §3
MCF7 [14] = assay: Cell cycle arrest in BrdU pulse-labelled human MCF7 cells assessed as accumulation at subG1 phase at 8 to […] after 24 hrs by propidium iodide staining based flow cytometry; format: functional
MCF7 [15] = assay: Cell cycle arrest in BrdU pulse-labelled human MCF7 cells assessed as accumulation at late S phase at 8 to […] after 24 hrs by propidium iodide staining based flow cytometry; format: functional
MCF7 [16] = assay: Cell cycle arrest in BrdU pulse-labelled human MCF7 cells assessed as accumulation at late G2/M phase at 8 to […] after 24 hrs by propidium iodide staining based flow cytometry; format: functional
MCF7 [17] = assay: Cell cycle arrest in BrdU pulse-labelled human MCF7 cells assessed as decrease in cells at S phase at 8 to […] after 24 hrs by propidium iodide staining based flow cytometry; format: functional
MCF7 [18] = assay: Cell cycle arrest in BrdU pulse-labelled human MCF7 cells assessed as accumulation at late G2/M phase at 8 to 250 nM after 24 hrs by propidium iodide staining based flow cytometry; format: functional
MCF7 [19] = assay: Cell cycle arrest in BrdU pulse-labelled human MCF7 cells assessed as decrease in cells at S phase at 8 to 250 nM after 24 hrs by propidium iodide staining based flow cytometry; format: functional
MCF7 [20] = assay: Cell cycle arrest in BrdU pulse-labelled human MCF7 cells assessed as accumulation at subG1 phase at 8 to 250 nM after 24 hrs by propidium iodide staining based flow cytometry; format: functional
MCF7 [21] = assay: Cell cycle arrest in BrdU pulse-labelled human MCF7 cells assessed as accumulation at late S phase at 8 to 250 nM after 24 hrs by propidium iodide staining based flow cytometry; format: functional
[22] = target: Cyclin-dependent kinase 2 (Homo sapiens) (UniProt P24941); assay: Inhibition of CDK2 in human G361 cells assessed as reduction in phosphorylation of RNA polymerase 2 at C-terminus at 1 uM incubated for 0.5 to 24 hrs by immunoblotting analysis; format: cell-based; conditions: G-361; in short: as §4
[23] = target: Cyclin-dependent kinase 2 (Homo sapiens) (UniProt P24941); assay: Inhibition of CDK2 in human G361 cells assessed as reduction in phosphorylation of RNA polymerase 2 at C-terminus at 2.4 to 24 uM incubated for 24 hrs by immunoblotting analysis; format: cell-based; conditions: G-361; in short: as §4

Chain of Cyclin-dependent kinase 5 (Q00535 whole entry): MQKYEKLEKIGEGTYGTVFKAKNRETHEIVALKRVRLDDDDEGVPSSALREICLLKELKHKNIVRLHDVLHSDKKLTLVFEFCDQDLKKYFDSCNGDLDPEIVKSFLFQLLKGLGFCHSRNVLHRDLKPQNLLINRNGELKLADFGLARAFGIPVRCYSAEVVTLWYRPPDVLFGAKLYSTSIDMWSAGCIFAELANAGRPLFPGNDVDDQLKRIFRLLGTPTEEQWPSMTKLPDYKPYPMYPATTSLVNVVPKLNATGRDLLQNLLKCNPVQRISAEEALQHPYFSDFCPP

| SMILES | pIC50 [1] | pIC50 (K562) | pIC50 (MCF7 [2]) | pIC50 [3] | pIC50 [4] | pIC50 [11] | other results |
| --- | --- | --- | --- | --- | --- | --- | --- |
| CC(C)c1n[nH]c2c(NCc3ccc(-c4ccccn4)cc3)nc(N[C@H]3CC[C@H](N)CC3)nc12 | 7.02 | 6.23 | 6.32 | 6.13 | 6.14 | – | Activity (G-361 [5]): Active; Activity (G-361 [6]): Active; Activity (G-361 [7]): Active; Activity (G-361 [8]): Active; inhibition [9]: Active; inhibition [10]: Active |
| CC(C)c1n[nH]c2c(NCc3ccc(-c4ccccn4)cc3)nc(N3CCNCC3)nc12 | 7.30 | 7.77 | 7.68 | 7.19 | 7.06 | – | – |
| CC(C)c1n[nH]c2c(NCc3ccc(-c4ccccn4)cc3)nc(NCc3ccc(-c4ccccn4)cc3)nc12 | 5.84 | 5.60 | 5.62 | 5.44 | 5.14 | 5.44 | – |
| CC(C)c1n[nH]c2c(NCc3ccc(-c4ccccn4)cc3)nc(NCC(C)(C)O)nc12 | 8.05 | 7.54 | 7.62 | 7.32 | 7.07 | – | Activity (G-361 [5]): Active; Activity (G-361 [6]): Active; Activity (G-361 [7]): Active; Activity (G-361 [8]): Active; inhibition [12]: Active; inhibition [13]: Active |
| CC[C@H](CO)Nc1nc(NCc2ccc(-c3ccccn3)cc2)c2ncn(C(C)C)c2n1 | – | 6.76 | 6.80 | 6.30 | 6.46 | – | – |
| CCC(CO)Nc1nc(NCc2ccc(-c3ccccn3)cc2)c2[nH]nc(C(C)C)c2n1 (configuration not stated) | 7.27 | – | 7.28 | 7.17 | 6.96 | – | Activity (MCF7 [2]): Dose-dependent effect; Activity (HCT-116): Dose-dependent effect; Activity (MCF7 [14]): Active; Activity (MCF7 [15]): Active; Activity (MCF7 [16]): Active; Activity (MCF7 [17]): Active |
| CC(C)c1n[nH]c2c(NCc3ccc(-c4ccccn4)cc3)nc(NCC(O)CN)nc12 (configuration not stated) | 7.29 | 6.15 | 6.51 | 5.99 | 6.11 | 7.77 | Activity (MCF7 [18]): Active; Activity (MCF7 [2]): Dose-dependent effect; Activity (HCT-116): Dose-dependent effect; Activity (MCF7 [19]): Active; Activity (MCF7 [20]): Active; Activity (MCF7 [21]): Active |
| CC(C)c1n[nH]c2c(NCc3ccc(-c4ccccn4)cc3)nc(NCCN)nc12 | 7.74 | 7.20 | 7.21 | 6.64 | 6.64 | 8.10 | – |
| CC(C)c1n[nH]c2c(NCc3ccc(-c4ccccn4)cc3)nc(N3CCN(CCO)CC3)nc12 | 6.88 | 6.84 | 6.71 | 6.74 | 6.46 | – | – |
| CC[C@H](CO)Nc1nc(NCc2ccccc2)c2ncn(C(C)C)c2n1 [SELICICLIB] | – | – | 4.91 | – | 4.84 | – | – |
| CC(C)c1n[nH]c2c(NCc3ccc(-c4ccccn4)cc3)nc(N3CCSCC3)nc12 | 7.21 | 6.23 | 6.28 | 6.06 | 6.03 | – | – |
| CC(C)c1n[nH]c2c(NCc3ccc(-c4ccccn4)cc3)nc(N3CCOCC3)nc12 | 7.74 | 6.96 | 6.79 | 6.71 | 6.57 | – | Activity (G-361 [5]): inactive; Activity (G-361 [6]): Active; Activity (G-361 [7]): inactive; Activity (G-361 [8]): Active; inhibition [22]: Active |
| CSc1nc(NCc2ccc(-c3ccccn3)cc2)c2[nH]nc(C(C)C)c2n1 | 7.32 | 6.11 | 6.09 | 5.85 | 5.55 | – | – |
| CC(C)c1n[nH]c2c(NCc3ccc(-c4ccccn4)cc3)nc(NCC(O)CO)nc12 (configuration not stated) | 7.92 | 7.33 | 7.23 | 7.14 | 7.06 | 7.68 | – |
| CC(C)c1n[nH]c2c(NCc3ccc(-c4ccccn4)cc3)nc(NCCN(C)C)nc12 | 6.33 | 6.90 | 6.65 | 6.19 | 6.41 | – | – |
| CC(C)c1n[nH]c2c(NCc3ccc(-c4ccccn4)cc3)nc(S(C)(=O)=O)nc12 | 7.15 | 6.19 | 6.34 | 6.10 | 5.94 | – | – |
| CC(C)c1n[nH]c2c(NCc3ccc(-c4ccccn4)cc3)nc(N[C@@H]3CCCC[C@H]3N)nc12 (relative stereo) | 7.34 | 6.76 | 6.53 | 6.32 | 6.37 | 7.36 | – |
| CC[C@H](CO)Nc1nc(NCc2ccccc2)c2[nH]nc(C(C)C)c2n1 | – | – | – | – | – | – | inhibition [23]: Active |
| CC(C)c1n[nH]c2c(NCc3ccc(-c4ccccn4)cc3)nc(N3CCCCC3CCO)nc12 (configuration not stated) | 7.62 | 6.78 | 6.88 | 6.69 | 6.85 | 7.43 | – |
| CC(C)c1n[nH]c2c(NCc3ccc(-c4ccccn4)cc3)nc(NCCO)nc12 | 7.51 | 7.42 | 7.29 | 7.41 | 7.57 | 7.31 | – |
